Data taken from ChEMBL document CHEMBL4152256, “Structure-activity relationship of new antimalarial 1-aryl-3-susbtituted propanol derivatives: Synthesis, preliminary toxicity profiling, parasite life cycle stage studies, target exploration, and targeted delivery” (Eur J Med Chem, 2018).

Tests used:
[1] = test system: Plasmodium falciparum; experiment: Ratio of IC50 for antiplasmodial activity against Plasmodium falciparum 3D7 ring stage forms infected in immunoliposome encapsulated compound pre-loaded human RBC by [3H]-hypoxanthine incorporation assay to IC50 for antiplasmodial activity against Plasmodium falciparum 3D7 ring stage forms infected in human non-washed human RBC containing full drug dosages by [3H]-hypoxanthine incorporation assay; assay type: functional
[2] = test system: Plasmodium falciparum; experiment: (§1) Antiplasmodial activity against chloroquine-sensitive Plasmodium falciparum 3D7 ring forms infected in human RBC using compound encapsulated in to immunoliposome targeted to GPA incubated for 15 mins followed by compound removal and further incubation for 48 hrs by [3H]-hypoxanthine incorporation assay; assay type: functional, organism-based; details: 3D7, Erythrocyte
[3] = Drug internalization in liposomes assessed as zeta potential at 500 uM in presence of pH 4 citrate buffer solution (reference value: -2.73 mV); assay type: physicochemical; details: artificial membrane, pH 4, 500 µM
Outline: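 Zeta potential of liposomes loaded with compound (500 µM drug per 10 mM lipid), measured in the pH 4.0 citrate hydration buffer and again after buffer exchange to PBS pH 7.4; drug-free liposomes of the same lipid composition served as reference.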

[4] = test system: Plasmodium falciparum; experiment: Antiplasmodial activity against chloroquine-sensitive Plasmodium falciparum 3D7 ring forms infected in human RBC incubated for 15 mins followed by compound removal and further incubation for 48 hrs by [3H]-hypoxanthine incorporation assay; assay type: functional, organism-based; details: 3D7, Erythrocyte
[5] = test system: Plasmodium falciparum; experiment: Antiplasmodial activity against Plasmodium falciparum 3D7 ring stage forms infected in human non-washed human RBC containing full drug dosages by [3H]-hypoxanthine incorporation assay; assay type: functional, organism-based; details: 3D7, Erythrocyte
[6] = Drug encapsulation in liposomes assessed as encapsulation efficiency in citrate/phosphate buffered measured after buffer exchange with PBS by UV/Vis spectroscopy relative to untreated control; assay type: physicochemical; details: artificial membrane
Outline: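 Compound loaded into DSPC:cholesterol:DSPE-PEG2000-Mal:DOPE-Rho (84.5:10:5:0.5) liposomes using a citrate (pH 4.0)/PBS pH gradient. Drug measured by UV/vis after SDS disruption at each step: citrate liposomes, after buffer exchange to PBS (chloroquine added to preformed liposomes here), and after ultracentrifugation. Encapsulation efficiency = % of drug that is encapsulated out of total drug in the sample.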

[7] = test system: Plasmodium falciparum; experiment: Antiplasmodial activity against Plasmodium falciparum 3D7 late stage forms infected in human non-washed human RBC containing full drug dosages by [3H]-hypoxanthine incorporation assay; assay type: functional, organism-based; details: 3D7, Erythrocyte
[8] = test system: Plasmodium falciparum; experiment: Antiplasmodial activity against Plasmodium falciparum 3D7 late stage forms infected in immunoliposome encapsulated compound pre-loaded human RBC by [3H]-hypoxanthine incorporation assay; assay type: functional, organism-based; details: 3D7, Erythrocyte
[9] = test system: Plasmodium falciparum; experiment: Ratio of IC50 for antiplasmodial activity against chloroquine-sensitive Plasmodium falciparum 3D7 late forms infected in human RBC incubated for 15 mins followed by compound removal and further incubation for 48 hrs by [3H]-hypoxanthine incorporation assay to IC50 for antiplasmodial activity against chloroquine-sensitive Plasmodium falciparum 3D7 late forms infected in human RBC using compound …; assay type: functional
[10] = test system: Plasmodium falciparum; experiment: Antiplasmodial activity against chloroquine-sensitive Plasmodium falciparum 3D7 late forms infected in human RBC incubated for 15 mins followed by compound removal and further incubation for 48 hrs by [3H]-hypoxanthine incorporation assay; assay type: functional, organism-based; details: 3D7, Erythrocyte
[11] = test system: Plasmodium falciparum; experiment: as §1, with “late” for “ring”; assay type: functional, organism-based; details: 3D7, Erythrocyte
[12] = test system: Plasmodium falciparum; experiment: Antiplasmodial activity against Plasmodium falciparum 3D7 ring stage forms infected in immunoliposome encapsulated compound pre-loaded human RBC by [3H]-hypoxanthine incorporation assay; assay type: functional, organism-based; details: 3D7, Erythrocyte
[13] = Genotoxicity in Salmonella typhimurium TA1535 harboring pSK1002 assessed as umu gene induction at 0.0005 mg/ml in absence of Sprague-Dawley rat liver S9 fraction after by SOS/umu assay relative to control; assay type: toxicity, organism-based; details: salmonella enterica subsp. enterica serovar typhimurium, read-out: FC

| SMILES | Ratio IC50 [1] | IC50 [2] | Activity [3] | IC50 [4] | IC50 [5] | Activity [6] | IC50 [7] | IC50 [8] | Ratio IC50 [9] | IC50 [10] | IC50 [11] | IC50 [12] | fold induction at 0.0005 mg/ml [13] |
| --- | --- | --- | --- | --- | --- | --- | --- | --- | --- | --- | --- | --- | --- |
| N#Cc1ccc(N2CCC(NCCC(O)c3ccc(F)c4ccccc34)CC2)c(C(F)(F)F)c1 (stereo in doubt; 72) | 2.8 | 0.146 µM | 8.54 mV | 0.867 µM | 0.181 µM | 77.2% | 0.301 µM | 0.443 µM | 5.2 | 0.916 µM | 0.175 µM | 0.513 µM | – |
| OC(CCN1CCN(C(c2ccccc2)c2ccccc2)CC1)c1ccc(F)c(F)c1 (stereo not drawn) | – | – | – | – | – | – | – | – | – | – | – | – | 0.7 |
